Series [1] has as its target T1, Tyrosine-protein phosphatase non-receptor type 1 (Homo sapiens, UniProt P18031).
T1 sequence (P18031 whole entry): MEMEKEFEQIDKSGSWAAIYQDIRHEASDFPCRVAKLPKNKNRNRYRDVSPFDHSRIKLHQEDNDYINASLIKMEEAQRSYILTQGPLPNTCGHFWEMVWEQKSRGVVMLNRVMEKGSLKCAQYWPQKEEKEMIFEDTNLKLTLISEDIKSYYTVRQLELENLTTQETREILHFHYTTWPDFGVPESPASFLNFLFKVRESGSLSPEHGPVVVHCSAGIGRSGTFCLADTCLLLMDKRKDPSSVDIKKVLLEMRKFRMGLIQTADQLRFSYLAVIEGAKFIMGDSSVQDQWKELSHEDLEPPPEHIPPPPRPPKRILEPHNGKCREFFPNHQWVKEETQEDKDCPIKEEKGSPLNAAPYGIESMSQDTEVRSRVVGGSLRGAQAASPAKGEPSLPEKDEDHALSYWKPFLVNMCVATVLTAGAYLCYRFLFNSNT
The series is described as follows: Inhibition of PTP1B assessed as para-nitrophenyl phosphate catalyzed hydrolysis of para-nitrophenol by p-NPP assay. The gist of the method:
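Enzymatic pNPP assay: initial rate of PTP1B-catalyzed pNPP hydrolysis read at 405 nm. IC50 determined at a fixed pNPP concentration of 1 mM. n = 3, mean ± SD.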

For series [2], the target named is T2, Tyrosine-protein phosphatase non-receptor type 2 (Homo sapiens, UniProt P17706).
T2 sequence (P17706 whole entry): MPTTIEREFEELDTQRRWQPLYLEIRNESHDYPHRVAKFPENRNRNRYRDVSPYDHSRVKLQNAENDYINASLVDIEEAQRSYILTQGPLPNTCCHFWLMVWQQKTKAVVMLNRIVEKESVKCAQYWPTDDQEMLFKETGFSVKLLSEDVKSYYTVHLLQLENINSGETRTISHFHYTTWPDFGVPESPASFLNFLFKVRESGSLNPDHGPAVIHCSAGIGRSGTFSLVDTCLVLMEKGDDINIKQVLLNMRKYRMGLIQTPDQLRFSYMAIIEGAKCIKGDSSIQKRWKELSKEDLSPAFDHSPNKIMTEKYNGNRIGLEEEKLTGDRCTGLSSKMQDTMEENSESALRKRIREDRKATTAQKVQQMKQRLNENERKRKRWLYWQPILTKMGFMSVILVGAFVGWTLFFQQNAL
The series is described as follows: Inhibition of TCPTP.

The nature of series [3]: Selectivity ratio of IC50 for CD45 to IC50 for PTP1B.
Series [4] can be described thus: Selectivity ratio of IC50 for LAR to IC50 for PTP1B.
Series [5] is described as follows: Selectivity ratio of IC50 for SHP1 to IC50 for PTP1B.
Series [6] is described as follows: Selectivity ratio of IC50 for SHP2 to IC50 for PTP1B.
A short description of series [7]: Selectivity ratio of IC50 for PTPalpha to IC50 for PTP1B.
The nature of series [8]: Selectivity ratio of IC50 for TCPTP to IC50 for PTP1B.
In series [9] the test system is Mus musculus. The series is described as follows: Antidiabetic activity in fasted C57BL/6J mouse assessed as reduction in serum AUC glucose level at 20 mg/kg, po after 240 mins by intraperitoneal glucose tolerance test relative to control. The series is classed as functional. An outline of the steps: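 Overnight-fasted male C57BL/6J mice dosed orally at 20 mg/kg 0.5 h before an intraperitoneal glucose load of 1.5 g/kg. Blood taken at 0, 30, 60, 120 and 240 min, and serum glucose measured promptly by GOD-POD method in duplicate. AUC 0–240 min compared with vehicle control. Two-way ANOVA with Bonferroni post test, mean ± SEM.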

Series [10] is described as follows: Tmax in fasted C57BL/6J mouse at 20 mg/kg, po. It counts as ADME, organism-based. On the set-up: dose 20 mg/kg, route oral. The settings on record: in vivo. The gist of the method:
(§1)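 Male C57BL/6J mice (n = 6), fasted overnight, single 20 mg/kg dose by body weight, given po or iv. Plasma separated at 4 °C, stored at −70 °C, then quantified by LC–MS/MS. %F taken from po AUC relative to iv AUC. Mean ± SD.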

The nature of series [11]: Cmax in fasted C57BL/6J mouse at 20 mg/kg, po. The series is classed as ADME, organism-based. Also on record: dose 20 mg/kg, route oral. The settings on record: in vivo. An outline of the steps:
as §1

The nature of series [12]: Half life in fasted C57BL/6J mouse at 20 mg/kg, po. It counts as ADME, organism-based. Also on record: dose 20 mg/kg, route oral. The settings on record: in vivo. The gist of the method: as §1
Series [13] can be described thus: AUC (0 to infinity) in fasted C57BL/6J mouse at 20 mg/kg, po. It counts as ADME, organism-based. On the set-up: time infinity, dose 20 mg/kg, route oral. Particulars: plasma. An outline of the steps:
as §1

A short description of series [14]: Oral bioavailability in fasted C57BL/6J mouse at 20 mg/kg. The series is classed as ADME, organism-based. Particulars: in vivo. The gist of the method: as §1
The nature of series [15]: AUC in fasted C57BL/6J mouse at 20 mg/kg, iv. It counts as ADME, organism-based. Also on record: dose 20 mg/kg, route intravenous. The settings on record: plasma. An outline of the steps:
as §1

pIC50: −log10 of the molar value. The source made the active and inactive calls.

What is called pIC50 is −log10 of the IC50, conventionally taken in molar units. Usually Tmax stands for the time at which the peak concentration occurs. By Cmax is commonly meant the peak of the concentration-time curve. For orientation: half-life means the time needed for the level to fall by half in the phase considered. One may read the AUC(0-inf) as total exposure, with the tail of the curve extrapolated. A low value points to low exposure. Broadly, the bioavailability is the share of a dose that reaches the circulation, judged against a reference dose that is usually intravenous. The low end stands for poor availability, the high end for good availability. For orientation: AUC means concentration integrated over time. A high value points to more exposure. As to `O=C(O)COc1ccc(S(=O)(=O)N(Cc2ccc(-c3csnn3)cc2)Cc2ccc3cc(F)c(C(F)(F)P(=O)(O)O)cc3n2)cc1`, the results for the pIC50 in series [1] and in [2] were 7.96 and 6.00, respectively. For the same compound, the Ratio IC50 is above 5000 in series [3]; above 5000 in [4]; above 5000 in series [5]; above 5000 in series [6]; above 5000 in [7]; 90 in series [8]. Moreover, the Activity in series [9] came to 19.18 mg/dL. Further, the Tmax in series [10] was 41.4 min. In series [11], the peak concentration (Cmax) turned out to be 960 ng/mL. The half-life in [12] was 59.4 min. In series [13], the AUC(0-inf) was found to be 1320 ng·h/mL. In addition, the bioavailability in series [14] came to 0.9%. In [15], this compound came in with an AUC of 147000 ng·h/mL.

Consider `O=C(O)COc1ccc(S(=O)(=O)N(Cc2ccc(-c3csnn3)cc2)Cc2ccc(C(F)(F)P(=O)(O)O)c(F)c2)cc1`, for which the pIC50 in [1] is 7.46; in [2], 6.06. In addition, the Ratio IC50 was above 5000 in series [3]; above 5000 in series [4]; above 5000 in series [5]; above 5000 in [6]; above 5000 in series [7]; 24 in series [8].

On to `NS(=O)(=O)C(F)(F)c1ccc(CN(Cc2ccc(-c3csnn3)cc2)S(=O)(=O)c2ccc(OCC(=O)O)cc2)cc1F`, for which the negative logarithm of the IC50 (pIC50) in series [1] was 7.51; in series [2], 6.21. For the same compound, the Ratio IC50 is above 5000 in [3]; above 5000 in series [4]; above 5000 in [5]; above 5000 in series [6]; above 5000 in series [7]; 20 in series [8].

For `Cc1cc(CN(Cc2ccc(-c3csnn3)cc2)S(=O)(=O)c2ccc(OCC(=O)O)cc2)ccc1C1CC(=O)NS1(=O)=O` (stereo not given), in series [1], the pIC50 is 6.33.

On to `O=C(O)COc1ccc(S(=O)(=O)N(Cc2ccc(-c3csnn3)cc2)Cc2ccc3cc(Br)c(C(F)(F)P(=O)(O)O)cc3n2)cc1`, for which the pIC50 in series [1] was 7.74.

For `O=C(O)COc1ccc(S(=O)(=O)N(Cc2ccc(-c3csnn3)cc2)Cc2ccc(C3CC(=O)NS3(=O)=O)cc2)cc1` (stereo not given), in series [1], the negative logarithm of the IC50 (pIC50) was 6.30.

As for `NS(=O)(=O)C(F)(F)c1ccc(CN(Cc2ccc(-c3csnn3)cc2)S(=O)(=O)c2ccc(OCC(=O)O)cc2)cc1Br`, in [1], the pIC50 is 7.33.

Consider `NS(=O)(=O)C(F)(F)c1cc2cc(CN(Cc3ccc(-c4csnn4)cc3)S(=O)(=O)c3ccc(OCC(=O)O)cc3)ccc2cc1F`, for which the negative-log IC50 (pIC50) in [1] is 7.46.

As for `O=C(O)COc1ccc(S(=O)(=O)N(Cc2ccc(-c3csnn3)cc2)Cc2ccc3cc(Br)c(C(F)(F)P(=O)(O)O)cc3c2)cc1`, in series [1], the pIC50 was 7.77.

Regarding `O=C(O)COc1ccc(S(=O)(=O)N(Cc2ccc(-c3csnn3)cc2)Cc2ccc(F)c(C(F)(F)P(=O)(O)O)c2)cc1`, the pIC50 in series [1] is 6.85.

For the compound `O=C(O)COc1ccc(S(=O)(=O)N(Cc2ccc(-c3csnn3)cc2)Cc2ccc(C3CC(=O)NS3(=O)=O)c(F)c2)cc1` (stereo not given), the pIC50 in series [1] was 6.34.

`O=C(O)COc1ccc(S(=O)(=O)N(Cc2ccc(-c3csnn3)cc2)Cc2ccc3cc(F)c(C(F)(F)P(=O)(O)O)cc3c2)cc1`: the figures for the pIC50 in series [1] and in [2] were 8.05 and 6.06, respectively. Also, the Ratio IC50 in series [3] is above 5000; in series [4] it was above 5000; in series [5], above 5000; in series [6] it was above 5000; in [7], above 5000; in series [8], 96. Moreover, the Activity in series [9] came out at 52.8 mg/dL. In addition, in series [10], the Tmax was 18.6 min. The same compound came in with a peak concentration (Cmax) in series [11] of 6300 ng/mL. Also, the half-life in series [12] is 418 min. In series [13], this compound came in with an AUC(0-inf) of 8910 ng·h/mL. In series [14], this compound had a bioavailability of 6.51%. For the same compound, in series [15], the AUC came out at 137000 ng·h/mL.

For the compound `NS(=O)(=O)C(F)(F)c1cc2nc(CN(Cc3ccc(-c4csnn4)cc3)S(=O)(=O)c3ccc(OCC(=O)O)cc3)ccc2cc1Br`, the pIC50 in [1] is 7.39.

For the compound `O=C(O)COc1ccc(S(=O)(=O)N(Cc2ccc(-c3csnn3)cc2)Cc2ccc(C(F)(F)P(=O)(O)O)cc2)cc1`, the Ratio IC50 in series [8] was 7. Besides, in series [9], the outcome was inactive.

As for `NS(=O)(=O)C(F)(F)c1cc2cc(CN(Cc3ccc(-c4csnn4)cc3)S(=O)(=O)c3ccc(OCC(=O)O)cc3)ccc2cc1Br`, the pIC50 in [1] is 7.41.

`NS(=O)(=O)C(F)(F)c1cc2nc(CN(Cc3ccc(-c4csnn4)cc3)S(=O)(=O)c3ccc(OCC(=O)O)cc3)ccc2cc1F`: in series [1], the pIC50 is 7.42.

For `O=C(O)COc1ccc(S(=O)(=O)N(Cc2ccc(-c3csnn3)cc2)Cc2ccc(C(F)(F)P(=O)(O)O)c(Br)c2)cc1`, the pIC50 in series [1] is 7.30; in [2] it was 6.12. For the same compound, the Ratio IC50 in series [3] is above 5000; in series [4] it was above 5000; in series [5], above 5000; in series [6], above 5000; in series [7], above 5000; in series [8], 15.

With `O=C(c1ccccc1)C(Cc1ccc2cc(Br)c(C(F)(F)P(=O)(O)O)cc2c1)(Cc1ccc2cc(Br)c(C(F)(F)P(=O)(O)O)cc2c1)n1nnc2ccccc21`, the Ratio IC50 in series [8] turned out to be 116.

In the case of `O=C(O)COc1ccc(S(=O)(=O)N(Cc2ccc(-c3csnn3)cc2)Cc2ccc(Br)c(C(F)(F)P(=O)(O)O)c2)cc1`, the pIC50 in series [1] is 6.54.

In the case of `O=C(O)COc1ccc(S(=O)(=O)N(Cc2ccc(-c3csnn3)cc2)Cc2ccc(C3CC(=O)NS3(=O)=O)c(Br)c2)cc1` (stereo not given), the pIC50 in series [1] is 6.32.

The values are drawn from ChEMBL document CHEMBL1938308, “Discovery of potent, selective and orally bioavailable triaryl-sulfonamide based PTP1B inhibitors” (Bioorg Med Chem Lett, 2012).
